A selection: hits, their analogues and other compounds. The true share with any hit is near 1.7%.
PABP FP inh: PABP-poly(A) binding inhibition | P11940 | PABP-poly(A) RNA binding, fluorescence polarization | inhibition, % at 35 µM | 1% of 290,000 active;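 further: calls also rest on retests at 20 µM and on dose response follow-up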
SKN-1 block: inhibitors of C. elegans SKN-1. C. elegans VP596 Pgst-4::GFP/RFP ratio, acrylamide-induced, 24 h. inhibition, % at 21.8 µM. 0.49% of 360,000 active. AID 624304;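 active means interference check ratio from 0.5 to 1.5 plus GFP to RFP signal ratio inhibition reaching or exceeding a fixed threshold, cut at about 30% in these data, passing the limit was not always enough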
eIF4H inh: inhibitors of RNA binding by human eIF4H. Q15056. eIF4H fluorescence polarization binding assay. inhibition, % at 35 µM. 0.94% of 290,000 active. AID 2012;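 further: calls also rest on retests at 20 µM and on dose response follow-up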
PABP1 MLLE inh: blocks PAM2 peptide binding to the PABP1 MLLE domain | GST-MLLE / FITC-PAM2 fluorescence polarization | inhibition, % at 20 µM | 0.36% of 360,000 active; in the data active means inhibition above about 35%, passing the limit was not always enough
MT1-MMP act inh: MT1-MMP (human) activation inhibition; HT1080 RFP-PRO-GFP cells, GFP/RFP ratio fluorescence, overnight; percent of plate control window, DMSO zero; GFP/RFP ratio change, % at 20 µM; 0.061% of 360,000 active; AID 651647;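 active means GFP/RFP ratio change of at least 30% with cell ATP level not reduced by more than half and red fluorescence within 50% of control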
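Test system: HT1080 RFP-PRO-GFP cells; Benchmarks: DMSO and RFP-L50D-GFP cell wells; Timing: cells overnight before dosing, compound overnight, 37 °C, 5% CO2; Compound: one 20 µM compound dose with 1% DMSO; Read-out: GFP/RFP fluorescence ratio.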
Hits are given with their value; 0 = inactive; ? = inconclusive; - = not tested or not shown; + = active, no number. Unless noted, how the calls were made is not given here.

SMILES	PABP FP inh	SKN-1 block	eIF4H inh	PABP1 MLLE inh	MT1-MMP act inh
O=C(NCCN1C(=O)C2C3C=CC(C3)C2C1=O)Nc1ccccc1O (stereo not given)	0	38	0	0	0
Cc1ccc2c(c1)c(C)c(C)n2CC(O)CN1CCOCC1 (stereo not given)	0	39	0	0	0
COc1ccc(/C(N)=N/OC(=O)c2ccc3ccccc3c2)cc1OC	-	0	-	0	0
COc1ccccc1NS(=O)(=O)c1cc(NC(=O)c2ccc(NC(C)=O)cc2)ccc1N1CCOCC1	-	0	-	0	0
O=C(O)c1cccc(-c2ccc(/C=C3/SC(=Nc4ccccc4)N(Cc4cccnc4)C3=O)o2)c1	47.7	0	63.6	0	0
Cn1nc([N+](=O)[O-])c(C(C#N)c2nc3ccccc3n2C)c(Cl)c1=O (stereo not given)	0	0	?	65	0
C#CCN1C(=O)S/C(=C/C=C/c2ccc(N(C)C)cc2)C1=O	0	47	?	0	0
OC(c1ccccn1)c1c[nH]c2ccccc12 (stereo not given)	0	37	0	0	0
CN(C(=O)COC(=O)C1c2ccccc2Oc2ccccc21)C1CCS(=O)(=O)C1 (stereo not given)	0	48	0	0	0
CCCn1c(=C(C#N)C#N)s/c(=C2\C=Cc3ccccc3N2CC)c1=O	0	0	0	40	0
CCOC(=O)c1c(NC(=O)CSc2nnnn2-c2ccc(OC)cc2)sc(C)c1C	0	0	0	43	0
NC(=O)c1sc2nc3c(c(-c4ccco4)c2c1N)CCC3	83	0	97	0	0
CN(C)c1nc(-c2cn(CCC#N)c3ccccc23)cs1	0	0	0	48.8	0
O=C(O)CCNc1cc(N2CCN(C(=O)c3ccco3)CC2)c2noc3c2c1C(=O)c1ccccc1-3	95	0	101	0	0
S=c1[nH]nc(-c2n[nH]c3c2CCC3)n1/N=C/C=C/c1ccco1	68	0	90	0	0
O=C1CCNc2c(Cl)cccc21	0	0	0	0	0
NS(=O)(=O)c1ccc(N=Nc2ccc(=O)[nH]c2O)cc1	71.0	0	90.2	0	0
CCc1ccc(C(C)NC(=O)COC(=O)c2ccc(-n3cnnn3)cc2)cc1 (stereo not given)	-	0	-	0	0
O=C(NC1(C(F)(F)F)NC(=O)N(Cc2ccco2)C1=O)c1cccnc1 (stereo not given)	0	0	0	0	0
O=C(NC(=S)NNS(=O)(=O)c1ccc(Cl)cc1)c1cccnc1	0	0	0	40	0
CCN(CC)S(=O)(=O)c1cccc(-c2nnc(SCC(=O)c3cc(C)n(C)c3C)o2)c1	125	0	0	0	0
COC(=O)c1ccc(C2NC(C(=O)O)CS2)cc1 (stereo not given)	0	0	0	0	0
Fc1cccc(Cl)c1CSc1nnc(CNc2ccccc2)o1	0	0	0	0	0
Cc1ccc2[nH]c3c(c2c1)CN(C(=O)CN1CCSCC1)CC3	94	-	53	-	-
Cc1ccccc1C1C(C#N)=C2N=C(N)c3c(sc4c3CCCCC4)N2C2=C1C(=O)CCC2 (stereo not given)	54	0	78	0	0
SMILES	PABP FP inh	SKN-1 block	eIF4H inh	PABP1 MLLE inh	MT1-MMP act inh
Clc1ccc(-c2nc(-c3cnccn3)no2)cc1	0	46	0	0	0
Cc1ccc(S(=O)(=O)/C(C#N)=C/c2c(N3CC(C)OC(C)C3)nc3c(C)cccn3c2=O)cc1 (stereo not given)	52.5	0	46.0	0	0
COc1cccc(CN2CC(C(=O)NCCCCc3ccccn3)CCC2=O)c1 (stereo not given)	0	0	0	0	0
CCC(Oc1ccccc1)C(=O)O/N=C(\N)c1ccc(OC)c(OC)c1 (stereo not given)	122	0	+	0	0
COc1ccc([C@H]2CC(=O)C=C(c3cccc(CO)c3)C2)cc1	-	0	-	0	0
O=C(CSc1ccsc1[N+](=O)[O-])N1CCN(c2ccccc2)CC1	0	0	0	0	0
Cc1nc2ccccn2c1/C(O)=C1\C(=O)C(=O)N(CCN(C)C)C1c1ccco1 (stereo not given)	0	0	0	50	0
Oc1ccc(/C=N/NC(=S)Nc2cccnc2)cc1	0	0	0	38	0
C=CCn1c(-c2cc(OC)c(OC)c(OC)c2)n[nH]c1=S	0	0	0	0	0
CC1CC(C)CN(S(=O)(=O)c2ccc(C(=O)N3CCOCC3)cc2)C1 (stereo not given)	0	0	0	0	0
Oc1ccc(C=NC2CCCCC2)cc1	0	0	0	0	0
O=C1C(Cl)=C(N2CCN(Cc3ccccc3)CC2)C(=O)N1Cc1ccccc1	0	0	0	65	0
Cc1ccc(C)c(NC(=S)NNC(=O)c2csc(C)c2C)c1	0	0	0	0	0
O=C(O)c1ccccc1N=Nc1c(O)[nH]c2ccc([N+](=O)[O-])cc12	0	0	0	0	0
CCCn1c(N)c(C(=O)CSc2ncn[nH]2)c(=O)n(C)c1=O	-	0	-	0	0
Cc1cccc(N2CC(C(=O)Nc3nnc(SCc4ccccn4)s3)CC2=O)c1 (stereo not given)	0	0	0	0	0
CCC(=O)N=c1ccn(C2=Nc3ccccc3NC2=C(C#N)C#N)cc1	64	0	73	0	0
CC(C)Nc1nc(Cl)nc(Nc2ccccc2)n1	0	0	0	0	0
CC(C)NS(=O)(=O)c1ccc(NC(=S)NC(=O)c2ccc(-c3ccccc3)cc2)cc1	0	0	0	41	0
CC(C)(CNC(=O)c1cc(Cl)c(O)c(Cl)c1)N1CCCCC1	0	0	0	0	0
O=P(OCC1CC1)(c1ccccc1)c1ccccc1	122	0	0	0	0
CC1=CCC(C(=O)O)C(C(=O)NC2CCCCC2)C1 (stereo not given)	0	0	70	0	0
CNc1cccccc1=S	61	0	101	49	0
O=C(O)Cc1n[nH]c(=O)c2ccccc12	0	0	1.1	0	0
Nc1ccccc1SCc1csc(-c2ccc(Cl)cc2)n1	0	0	0	0	0
SMILES	PABP FP inh	SKN-1 block	eIF4H inh	PABP1 MLLE inh	MT1-MMP act inh
Cc1no[n+]([O-])c1COc1ccc(/C=C2\NC(=S)NC2=O)cc1	50	-	56	-	-
Cc1ccc(-c2c(C#N)c(N)nc3c2CCCCCC3)o1	0	0	0	0	0
NS(=O)(=O)c1ccc(NC(=S)Nc2cc(Cl)c(Cl)cc2Cl)cc1	0	0	0	0	0
S=C(Nc1ccccc1)Nc1nc2ccccc2n1CCOc1ccccc1	0	41	0	0	0
COc1ccc(C(=O)NC2CCc3ccccc32)cc1OC1CCN(C(C)C)CC1 (stereo not given)	0	0	0	0	0
Cc1cccc(NC(=O)CSCC(=O)N(C)Cc2ccc(Cl)c(Cl)c2)c1	-	0	-	0	0
CCOc1ccc(CN(C)CC(=O)Nc2ccccc2C(=O)NC2CC2)cc1	-	0	-	0	0
